From the RNAGym collection of RNA variant scans (doi:10.1126/science.aae0568)
This sample holds only a part of the variants without activity.

B1: tRNA (parent)
chain: GUUCCGUUGGCGUAAUGGUAACGCGUCUCCCUCCUAAGGAGAAGACUGCGGGUUCGAGUCCCGUACGGAACG

Variants of: B1
Test: yeast fitness relative to wild type (ratio to wild type); higher = fitter; tRNA-Arg(CCU), competitive growth, 37 C, YPD
Procedure, shortened: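 Variants of the tRNA-Arg(CCU) gene, chemically synthesised with a 3% per-site mutation rate at 69 sites, were placed at the native genomic locus in Saccharomyces cerevisiae. The pooled strains were competed in YPD at 37°C for 24 hours in six parallel replicates. Gene amplicons from the start population and from each end population were read by 100-nucleotide paired-end sequencing. Darwinian fitness relative to wild type came from changes in genotype frequencies; genotypes needed ≥ 100 starting reads, and estimates < 0.5 were set to 0.5.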

Going from G52A G67U to G52A G67C, the yeast fitness rises from 0.619 to 0.796.

Going from C49U C55U G58A to C49U A57C, the yeast fitness rises from no more than 0.5 to 0.78.

Going from G50A C66U A69C to G50C C61G A70C, the yeast fitness falls from 0.531 to no more than 0.5.

Going from C49U C62U G67A to G50A G68C, the yeast fitness rises from 0.573 to 0.635.

First: G50C C55A C60A
Second: G52C C66U
The yeast fitness of the first is lower: no more than 0.5 for the first, 0.547 for the second.

G52A G56U A70U and C49G U53C C55A G63A cannot be ordered by yeast fitness: no more than 0.5 for the first, no more than 0.5 for the second.

Compared with G50C C62U, G50C C62G is higher in yeast fitness: 0.963 for the first, 0.965 for the second.

First: C49U U64C
Second: C49U U64A
The yeast fitness of the first is higher: 0.921 for the first, 0.753 for the second.

Compared with U53G G63C A69C, U53C A57U U59A C66U is higher in yeast fitness: no more than 0.5 for the first, 0.535 for the second.

Going from G51C A57G C61U A65C to G51C G63A, the yeast fitness rises from no more than 0.5 to 0.611.

First: C49U G51A A69C
Second: C49U G67U A69C
The yeast fitness of the first is higher: 0.61 for the first, 0.542 for the second.

Compared with G50A C62G, G50A C62U is lower in yeast fitness: 1.03 for the first, 1 for the second.

Going from G51A C55U A65U to C49G G52A A69U, the yeast fitness rises from no more than 0.5 to 0.542.

Going from G51A U59A to G51C C62U, the yeast fitness falls from 0.696 to 0.668.

Going from G51C C62G to G51C U59C, the yeast fitness falls from 0.528 to 0.523.

First: G51C C62G G68A
Second: G51C G68C
The yeast fitness of the first is higher: 0.715 for the first, 0.641 for the second.

Going from G51A A69U to C49U A65G, the yeast fitness rises from 0.738 to 0.942.

Compared with C49G G67C, G50C U53C U54A is lower in yeast fitness: 0.84 for the first, no more than 0.5 for the second.

Compared with G50U U59G, C49U U53C is lower in yeast fitness: 0.796 for the first, 0.691 for the second.

Compared with G52C G67C, G50A C55G C62A is higher in yeast fitness: 0.555 for the first, 0.654 for the second.

First: G51A G67U
Second: G51A G67A
The yeast fitness of the first is lower: 0.709 for the first, 0.872 for the second.

First: G51A G67C
Second: C49U G51A
The yeast fitness of the first is higher: 0.857 for the first, 0.737 for the second.

Compared with C49U G51C, G52C U53C G67C is lower in yeast fitness: 0.756 for the first, no more than 0.5 for the second.

First: G51A A65G
Second: G51A A65C
The yeast fitness of the first is higher: 0.852 for the first, 0.75 for the second.

Compared with G51A A65U, G51C C66U is lower in yeast fitness: 0.66 for the first, 0.565 for the second.

Going from G51C C66A to G50A U53C C62A A69U, the yeast fitness rises from no more than 0.5 to 0.517.

Going from G50A C66A to G50A C66U, the yeast fitness rises from 0.516 to 0.783.

First: C49U C66U
Second: C49U C66G
The yeast fitness of the first is higher: 0.968 for the first, 0.752 for the second.

First: C49U C66A
Second: U53G G56C C60A
The yeast fitness of the first is higher: 0.815 for the first, no more than 0.5 for the second.

Going from C49U U59A A65U to G52A C61U, the yeast fitness rises from no more than 0.5 to 0.886.

Going from G52A C55G A69U to C49G U59C, the yeast fitness rises from no more than 0.5 to 0.761.

C49G U59A and G52U are the same in yeast fitness: 0.785 for the first, 0.785 for the second.

Going from G52A to G52C, the yeast fitness falls from 0.696 to 0.635.

Compared with C49U A69U A70G, U53A C62U is higher in yeast fitness: 0.687 for the first, 0.827 for the second.

Going from C49U C55A C66U to G50C G51A C62U, the yeast fitness falls from 0.514 to no more than 0.5.

Going from C49U U54C C55G to C49U G67A, the yeast fitness rises from 0.548 to 0.879.

First: G51C G58A
Second: C49U G51C C55A
The yeast fitness of the first is higher: 0.789 for the first, 0.618 for the second.

First: U54A
Second: G50A G51U
The yeast fitness of the first is lower: 0.659 for the first, 0.664 for the second.

First: G50A G51C
Second: G50C G51C G56A
The yeast fitness of the first is lower: 0.585 for the first, 0.602 for the second.

G52A C55U and G52A C55G are the same in yeast fitness: 0.561 for the first, 0.561 for the second.

Compared with G52A C55A, C49U G63C G67C is lower in yeast fitness: 0.581 for the first, 0.53 for the second.

First: G50A G56C G63A
Second: G51A C66A
The yeast fitness of the first is higher: 0.561 for the first, 0.555 for the second.

Compared with G51A C66U, G50C A70U is higher in yeast fitness: 0.82 for the first, 0.875 for the second.

First: G50C A70G
Second: U53C A69U
The yeast fitness of the first is lower: 0.681 for the first, 0.997 for the second.

Compared with G51C U54A G56C, G50U G67A is higher in yeast fitness: no more than 0.5 for the first, 0.821 for the second.

Compared with U53A G58U C61U C62A, U53C G58A is higher in yeast fitness: no more than 0.5 for the first, 1.02 for the second.

Going from U53A C61U U64A to C49U C60A, the yeast fitness rises from no more than 0.5 to 0.668.

Going from C49U C60G to G52C A57C G63C, the yeast fitness falls from 0.609 to 0.519.

Compared with G50A G52A, U53G A57U is lower in yeast fitness: 0.688 for the first, 0.626 for the second.

First: U53G A57C
Second: U53G
The yeast fitness of the first is lower: no more than 0.5 for the first, 0.629 for the second.

Compared with U53A, U53C is higher in yeast fitness: 0.653 for the first, 0.875 for the second.

Compared with G52C G68C, G52A C66U is higher in yeast fitness: 0.639 for the first, 0.706 for the second.

First: G52A C66A
Second: G52A A70C
The yeast fitness of the first is lower: 0.649 for the first, 0.675 for the second.

Compared with G50C C66U, G50C C66A is higher in yeast fitness: 0.596 for the first, 0.657 for the second.

Compared with G52C A57U, G51C U64C is higher in yeast fitness: 0.514 for the first, 0.941 for the second.

Going from G50A C55A to C49G G63A C66U, the yeast fitness falls from 0.702 to 0.524.

Going from C49U C61G to G52A G63A G67A, the yeast fitness falls from 0.689 to 0.553.

Compared with C49U U54A, C49U U54C is higher in yeast fitness: 0.736 for the first, 0.864 for the second.

Going from C49U C55U C61U to G52A C60G, the yeast fitness falls from 0.559 to no more than 0.5.

First: G52A C60A
Second: G50C U54C C62G
The yeast fitness of the first is higher: 0.696 for the first, 0.622 for the second.

First: G52C U64A
Second: G50C
The yeast fitness of the first is lower: 0.573 for the first, 0.844 for the second.

First: G50A
Second: G50U
The yeast fitness of the first is higher: 1 for the first, 0.961 for the second.

First: U53A A70G
Second: G52C C61G
The yeast fitness of the first is higher: 0.594 for the first, no more than 0.5 for the second.

G50C C60A and U53A G67U G68A cannot be ordered by yeast fitness: no more than 0.5 for the first, no more than 0.5 for the second.

Going from C49G G52A to G52C G63A, the yeast fitness falls from 0.898 to 0.642.

G50A C62U G63A and G52A G58C A70G cannot be ordered by yeast fitness: no more than 0.5 for the first, no more than 0.5 for the second.

First: U53C C60U A69C
Second: C49U G51C U64C G68A
The yeast fitness of the first is higher: 0.57 for the first, no more than 0.5 for the second.

Going from G50A C62A C66G to G51A C61G, the yeast fitness rises from no more than 0.5 to 0.588.

Compared with G51A C61A, G51A C61U is higher in yeast fitness: 0.536 for the first, 1.11 for the second.

First: G51A G63A
Second: G51A G63C
The yeast fitness of the first is higher: 0.739 for the first, 0.693 for the second.

Going from G50C U53A A57U A65U to G51A A57C U59C, the yeast fitness falls from 0.57 to no more than 0.5.

First: U53A G56A
Second: G50A C61G
The yeast fitness of the first is lower: 0.636 for the first, 0.737 for the second.

Compared with G50A A70G, G50A A70U is lower in yeast fitness: 1.06 for the first, 0.805 for the second.

G51A C55G G68C and C49U A57U G67C cannot be ordered by yeast fitness: no more than 0.5 for the first, no more than 0.5 for the second.

Going from G50U A65G A70C to G51A C62U, the yeast fitness rises from 0.59 to 0.763.

Going from G51A C62G to G51A C62A, the yeast fitness falls from 0.621 to 0.561.

First: G51A U53A A69C
Second: G52C U54C
The yeast fitness of the first is lower: no more than 0.5 for the first, 0.608 for the second.

Going from G52A G58A A65G to G51A U53G G68A, the yeast fitness falls from 0.684 to no more than 0.5.

First: G51A A70U
Second: C49U
The yeast fitness of the first is lower: 0.935 for the first, 0.995 for the second.

First: U53G U64C
Second: G51A U53C
The yeast fitness of the first is lower: 0.669 for the first, 0.745 for the second.

First: G51A C61A C66A
Second: C49G G68A
The yeast fitness of the first is lower: no more than 0.5 for the first, 0.953 for the second.

Compared with C49G G68C, C49U G52C A57C G63C is lower in yeast fitness: 0.704 for the first, no more than 0.5 for the second.

Compared with C49U C62U A69U, G52C A65C A70G is lower in yeast fitness: 0.948 for the first, 0.515 for the second.

U53A A57U A65U showed a yeast fitness of 0.725.
